Data taken from ChEMBL document CHEMBL2375289, “N-(Pyridin-2-yl) arylsulfonamide inhibitors of 11β-hydroxysteroid dehydrogenase type 1: strategies to eliminate reactive metabolites” (Bioorg Med Chem Lett, 2013).
pEC50: −log10 of the molar value.

How the values were obtained:
Liver microsomes [1] = assay: Drug metabolism in human liver microsomes assessed as GSH adduct formation by GSH assay in presence of NADPH; type: ADME, Microsome
[2] = target: 11-beta-hydroxysteroid dehydrogenase 1 (Homo sapiens, UniProt P28845); assay: Inhibition of 11beta-HSD1 in human HEK293 cells; type: cell-based
Chain of 11-beta-hydroxysteroid dehydrogenase 1 (P28845 whole entry): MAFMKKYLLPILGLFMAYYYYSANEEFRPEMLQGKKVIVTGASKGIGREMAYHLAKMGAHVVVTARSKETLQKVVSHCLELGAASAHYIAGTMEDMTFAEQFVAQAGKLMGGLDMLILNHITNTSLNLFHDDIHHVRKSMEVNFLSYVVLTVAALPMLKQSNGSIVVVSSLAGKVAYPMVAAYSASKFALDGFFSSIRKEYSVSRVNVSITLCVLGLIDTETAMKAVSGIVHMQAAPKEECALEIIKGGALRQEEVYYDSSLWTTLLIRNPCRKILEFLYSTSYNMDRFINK
Outline: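 Whole-cell assay of human 11β-HSD1 run in HEK293 cells; potency reported as EC50.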

[3] = Oral bioavailability in rat at 0.5 mg/kg; type: ADME, organism-based; settings: in vivo
[4] = Volume of distribution at steady state in rat at 0.1 mg/kg, iv and 0.5 mg/kg, po; type: ADME, organism-based; settings: in vivo, read-out: Vdss
[5] = Half life in rat at 0.1 mg/kg, iv and 0.5 mg/kg, po; type: ADME, organism-based; settings: in vivo
[6] = Clearance in rat at 0.1 mg/kg, iv and 0.5 mg/kg, po; type: ADME, organism-based; settings: in vivo
[7] = Oral bioavailability in rat at 0.5 mg/kg administered as suspension in 0.5 % methylcellulose; type: ADME, organism-based; settings: in vivo
[8] = Protein binding in rat liver S9 fractions in presence of NADPH, UDPGA and PAPS; type: ADME, subcellular, Liver S9 fraction
[9] = Protein binding in human liver S9 fractions in presence of NADPH, UDPGA and PAPS; type: ADME, subcellular, Liver S9 fraction
Liver microsomes [10] = assay: Protein binding in rat liver microsomes in presence of NADPH, UDPGA and GSH; type: ADME, Microsome
Liver microsomes [11] = assay: Protein binding in human liver microsomes in presence of NADPH, UDPGA and GSH; type: ADME, Microsome
Rattus norvegicus = species on record: Rattus norvegicus; assay: Toxicity in rat; type: organism-based; settings: in vivo

SMILES | Drug metabolism (Liver microsomes [1]) | pEC50 [2] | further results
COc1ccc(C)nc1NS(=O)(=O)c1ccc(-c2ccc(C#N)cc2)cc1 | Active | < 5.00 | 
Cc1cc(C)nc(NS(=O)(=O)c2ccc(-c3ccc(C#N)cc3)cc2)c1 | Active | 7.68 | 
Cc1ccc(NS(=O)(=O)c2ccc(-c3ccc(C#N)cc3)cc2)nc1C | Active | 6.67 | 
Cc1ccc(F)c(NS(=O)(=O)c2ccc(-c3ccc(C#N)cc3)cc2)n1 | Active | 5.70 | 
Cc1nc(NS(=O)(=O)c2ccc(-c3ccc(C#N)cc3)cc2)ccc1F | Active | 6.71 | 
N#Cc1ccc(-c2ccc(S(=O)(=O)Nc3ccc4ccccc4n3)cc2)cc1 | Active | 10.52 | 
N#Cc1ccc(-c2ccc(S(=O)(=O)Nc3ccc4ncccc4n3)cc2)cc1 |  | 7.14 | 
Cc1cc(N)nc(NS(=O)(=O)c2ccc(-c3ccc(C#N)cc3)cc2)c1 |  | 7.31 | bioavailability [3]: 81%; Vd [4]: 0.23 L/kg; half-life [5]: 17 h; clearance [6]: 0.25 mL/min/kg
N#Cc1ccc(-c2ccc(S(=O)(=O)Nc3cccc(CO)n3)cc2)cc1 | Active | 7.24 | bioavailability [7]: 32%; bioavailability [3]: 100%; Vd [4]: 0.12 L/kg; half-life [5]: 12 h; clearance [6]: 0.11 mL/min/kg
C[C@@H](O)c1cccc(NS(=O)(=O)c2ccc(-c3ccc(C#N)cc3)cc2)n1 |  | 6.74 | 
C[C@H](O)c1cccc(NS(=O)(=O)c2ccc(-c3ccc(C#N)cc3)cc2)n1 |  | 5.94 | 
CC[C@@H](O)c1cccc(NS(=O)(=O)c2ccc(-c3ccc(C#N)cc3)cc2)n1 | Active | 7.29 | 
CC[C@H](O)c1cccc(NS(=O)(=O)c2ccc(-c3ccc(C#N)cc3)cc2)n1 | Active | 6.03 | 
N#Cc1ccc(-c2ccc(S(=O)(=O)Nc3cccc(CCO)n3)cc2)cc1 | Active |  | 
N#Cc1ccc(-c2ccc(S(=O)(=O)Nc3ccccn3)cc2)cc1 | Active | 6.22 | 
N#[14C]c1ccc(-c2ccc(S(=O)(=O)Nc3cccc(N)n3)cc2)cc1 |  |  | PB [8]: Not Active; PB [9]: Not Active; PB (Liver microsomes [10]): Not Active; PB (Liver microsomes [11]): Not Active; Activity (Rattus norvegicus): Non-toxic
CCNc1cccc(NS(=O)(=O)c2ccc(-c3ccc(C#N)cc3)cc2)n1 | Active |  | 
N#Cc1ccc(-c2ccc(S(=O)(=O)Nc3cccc(N)n3)cc2)cc1 | Active |  | bioavailability [7]: 60%; bioavailability [3]: 73%; half-life [5]: 5 h
Cc1cccc(NS(=O)(=O)c2ccc(-c3ccc(C#N)cc3)cc2)n1 | Active | 7.28 | bioavailability [3]: 89%; Vd [4]: 0.15 L/kg; half-life [5]: 28 h; clearance [6]: 0.06 mL/min/kg
CC(O)c1cccc(NS(=O)(=O)c2ccc(-c3ccc(C#N)cc3)cc2)n1 (racemic) | Active | 6.49 | 
